SMILES strings stand for the structures. In brackets after ≈: the same amount, converted by molar mass. Activity calls are given as the source filed them. The calls are words filed in the database; no cut-off is given here.

Usually IC50 stands for the concentration that inhibits the measured activity by half. For orientation: Kd means the free concentration of one partner at which half of the binding sites on the other are occupied at equilibrium, for simple one-to-one binding.

In assay [1] the target is T1, Dihydrofolate reductase (Homo sapiens) (UniProt P00374).
T1 sequence (whole entry): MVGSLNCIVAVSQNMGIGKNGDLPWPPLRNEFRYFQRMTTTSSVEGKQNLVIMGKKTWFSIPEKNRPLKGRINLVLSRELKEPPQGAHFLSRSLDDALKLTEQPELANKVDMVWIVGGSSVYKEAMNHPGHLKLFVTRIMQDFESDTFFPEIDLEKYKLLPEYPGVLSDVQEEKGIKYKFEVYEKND
The assay can be described thus: Inhibition of human DHFR at 25 uM.

In assay [2] the test system is Escherichia coli. The assay can be described thus: Antibacterial activity against tolC/rfaC-deficient Escherichia coli. In kind it is functional.
Assay [3] deals with DNA ligase 1 (Homo sapiens) (UniProt P18858). The assay can be described thus: Inhibition of human DNA Ligase 1 at 25 uM.
Sequence of DNA ligase 1 (Homo sapiens) (P18858 whole entry): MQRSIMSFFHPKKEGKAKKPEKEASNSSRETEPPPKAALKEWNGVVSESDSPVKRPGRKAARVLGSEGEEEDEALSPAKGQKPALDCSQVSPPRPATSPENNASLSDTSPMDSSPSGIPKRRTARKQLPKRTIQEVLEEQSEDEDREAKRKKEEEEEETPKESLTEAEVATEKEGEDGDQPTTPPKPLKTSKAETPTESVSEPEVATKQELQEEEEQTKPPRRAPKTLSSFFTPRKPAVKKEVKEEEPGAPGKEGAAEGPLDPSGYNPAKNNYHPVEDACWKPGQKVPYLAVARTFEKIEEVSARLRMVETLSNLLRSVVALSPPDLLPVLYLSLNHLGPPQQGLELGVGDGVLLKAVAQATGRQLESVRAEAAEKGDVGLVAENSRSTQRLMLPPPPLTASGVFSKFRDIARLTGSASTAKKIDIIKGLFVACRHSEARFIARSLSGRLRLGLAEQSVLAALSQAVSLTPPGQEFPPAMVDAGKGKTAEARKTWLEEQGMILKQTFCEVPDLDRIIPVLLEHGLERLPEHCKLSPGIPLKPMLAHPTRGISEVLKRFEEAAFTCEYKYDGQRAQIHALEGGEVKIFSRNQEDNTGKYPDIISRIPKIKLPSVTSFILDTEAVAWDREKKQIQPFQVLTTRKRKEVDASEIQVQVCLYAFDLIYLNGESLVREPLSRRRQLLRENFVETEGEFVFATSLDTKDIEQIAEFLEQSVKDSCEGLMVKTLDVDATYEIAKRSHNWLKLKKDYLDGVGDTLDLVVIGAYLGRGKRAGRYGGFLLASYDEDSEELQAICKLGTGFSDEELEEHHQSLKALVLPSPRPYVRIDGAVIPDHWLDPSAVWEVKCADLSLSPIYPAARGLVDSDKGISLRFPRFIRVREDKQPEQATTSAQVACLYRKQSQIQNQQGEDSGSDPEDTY
The test system of assay [4] is Escherichia coli. The assay can be described thus: Antibacterial activity against tolC/rfaC-deficient Escherichia coli harboring ligA251 mutant. In kind it is functional. In outline:
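MIC read-out. The E. coli strain carries only the ligA251 allele (L15F exchange), which gives more than 20-fold reduced ligation activity and sensitizes it to LigA inhibitors.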

Assay [5] in a line: Inhibition of Escherichia coli NAD-dependent DNA ligase.
Assay [6] addresses DNA ligase (Staphylococcus aureus, UniProt Q9AIU7). The assay can be described thus: Inhibition of Staphylococcus aureus NAD-dependent DNA ligase.
The test system of assay [7] is Haemophilus influenzae. The assay can be described thus: Antibacterial activity against wild type Haemophilus influenzae A921 by CLSI dilution method. In kind it is functional.
The target of assay [8] is DNA ligase 1 (Homo sapiens) (UniProt P18858). The assay can be described thus: Inhibition of human DNA Ligase 1.
In assay [9] the target is T1, Dihydrofolate reductase (Homo sapiens). The assay can be described thus: Inhibition of human DHFR.
Assay [10] in a line: Inhibition of Streptococcus pneumoniae NAD-dependent DNA ligase assessed as equilibrium dissociation constant.
Assay [11] has as its system Streptococcus pneumoniae. The assay can be described thus: Antibacterial activity against wild type Streptococcus pneumoniae A-216 by CLSI dilution method. In kind it is functional.
For assay [12], the system named is Staphylococcus aureus. The assay can be described thus: Antibacterial activity against wild type Staphylococcus aureus ATCC 29213 by CLSI dilution method. In kind it is functional.

Sequence of DNA ligase (Q9AIU7 whole entry): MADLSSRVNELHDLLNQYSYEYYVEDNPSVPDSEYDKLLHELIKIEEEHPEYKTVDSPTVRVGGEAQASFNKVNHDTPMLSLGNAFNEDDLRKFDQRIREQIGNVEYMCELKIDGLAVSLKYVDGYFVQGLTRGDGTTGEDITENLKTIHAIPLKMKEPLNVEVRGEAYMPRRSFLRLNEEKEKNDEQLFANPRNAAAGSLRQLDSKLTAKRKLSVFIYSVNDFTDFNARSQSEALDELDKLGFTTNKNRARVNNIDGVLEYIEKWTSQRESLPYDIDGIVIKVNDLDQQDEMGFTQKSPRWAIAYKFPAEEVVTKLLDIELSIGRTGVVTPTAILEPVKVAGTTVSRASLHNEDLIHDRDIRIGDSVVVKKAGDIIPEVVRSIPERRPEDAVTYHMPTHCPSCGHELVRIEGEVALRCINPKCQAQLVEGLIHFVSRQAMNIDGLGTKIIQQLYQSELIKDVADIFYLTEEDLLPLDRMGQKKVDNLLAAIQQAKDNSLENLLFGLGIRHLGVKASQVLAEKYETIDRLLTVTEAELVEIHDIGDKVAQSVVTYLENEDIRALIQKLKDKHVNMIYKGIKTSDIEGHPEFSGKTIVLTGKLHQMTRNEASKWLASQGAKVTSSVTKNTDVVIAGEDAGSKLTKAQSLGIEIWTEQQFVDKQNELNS

In the case of `COc1nc2nc(N)nc(N)c2nc1C`, the inhibition result in assay [1] and in assay [3] was “inactive” in each case. Also, the MIC in assay [2] was above 16 µg/mL; in [4], 2 µg/mL (≈ 9.7 µM). In addition, the IC50 turned out to be 25000 nM in [5] and 2500 nM in assay [6].

Regarding `Cc1c(Cc2ccncc2)c(Cl)nc2nc(N)c(C(N)=O)cc12`, the MIC in assay [2] is above 16 µg/mL; in assay [7] it was 2 µg/mL (≈ 6.1 µM); in assay [4], 0.25 µg/mL (≈ 0.763 µM); in [11], 8 µg/mL (≈ 24.4 µM); in [12], above 16 µg/mL. Besides, the inhibition result in assay [8] and in assay [9] was “inactive” throughout. Besides, the IC50 in assay [5] amounted to 1000 nM. Besides, the equilibrium dissociation constant (Kd) in [10] is 118 nM.

With `NC(=O)c1cc2cc(CO)c(C(F)(F)F)nc2nc1N`, the MIC is above 16 µg/mL in [2]; 2 µg/mL (≈ 6.99 µM) in assay [7]; 2 µg/mL (≈ 6.99 µM) in assay [4]; above 16 µg/mL in assay [11]; above 16 µg/mL in assay [12]. Besides, the inhibition entry in assay [8] and in [9] was “inactive” throughout. Further, in assay [5], the IC50 was 500 nM. The Kd in assay [10] turned out to be 389 nM.

Consider `NC(=O)c1cc2cc(C3CCCC3)c(C(F)(F)F)nc2nc1N`, for which the MIC in assay [2] is above 16 µg/mL; in assay [7] it was 16 µg/mL (≈ 49.3 µM); in assay [4] it was 4 µg/mL (≈ 12.3 µM); in assay [11], 16 µg/mL (≈ 49.3 µM); in [12], above 16 µg/mL. Besides, the inhibition result in assay [8] and in assay [9] was “inactive” throughout. In assay [5], the IC50 amounted to 2500 nM. The Kd in assay [10] amounted to 150 nM.

With `NC(=O)c1cc2cc(C3CC3)c(C(F)(F)F)nc2nc1N`, the MIC was found to be 2 µg/mL (≈ 6.75 µM) in [2]; 0.5 µg/mL (≈ 1.69 µM) in [7]; 0.125 µg/mL (≈ 0.422 µM) in assay [4]; 16 µg/mL (≈ 54 µM) in assay [11]; 1 µg/mL (≈ 3.38 µM) in assay [12]. The inhibition result in assay [8] and in [9] was “inactive” each time. In [5], this compound came in with an IC50 of 400 nM. Besides, in assay [10], the Kd was found to be 83 nM.

(Values after ChEMBL document CHEMBL2163244, “Structure-guided design, synthesis and biological evaluation of novel DNA ligase inhibitors with in vitro and in vivo anti-staphylococcal activity” (Bioorg Med Chem Lett, 2012).)
